From paper PMC7970580 (ACS Omega, 2021)
Where two headings read alike, the source gives them in different places.

Legend:
Type in all cases: cell-based
RKOP 27 = assay: MTT antiproliferative assay, colon RKOP 27 cells; conditions: RKOp27, 72 h, read-out: IC50 values, RKOP 27
Procedure, shortened: (§1)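 ATCC-sourced cancer cells were seeded in RPMI 1640 at 20 000 cells/mL and left 24 h to adhere. Serial dilutions of test compound ([…], in DMSO) were added, then incubated 72 h. MTT (5 mg/mL in PBS) was added for 4 h. Medium was removed, formazan dissolved in DMSO and read at 570 nm. IC50 came from linear regression of the dose–response curve; three runs, mean ± SD.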

U937 = assay: MTT antiproliferative assay, leukemia U937 cells; conditions: Homo sapiens, U-937, 72 h, read-out: IC50 values, U937
Procedure, shortened: as §1

NCIH 460 = assay: MTT antiproliferative assay, large-cell lung NCIH 460 cells; conditions: Homo sapiens, NCI-H460, 72 h, read-out: IC50 values, N CIH 460
Procedure, shortened: as §1

HeLa = assay: MTT antiproliferative assay, cervical HeLa cells; conditions: Homo sapiens, 72 h, read-out: IC50 values, HeLa
Procedure, shortened: as §1

SKMEL-28 = assay: MTT antiproliferative assay, melanoma SKMEL-28 cells; conditions: read-out: IC50 values, SKMEL-28
Procedure, shortened: as §1

| IC50 (U937) [nM] | IC50 (HeLa) [nM] | IC50 (SKMEL-28; Homo sapiens, SK-MEL-28, 72 h) [nM] | IC50 (SKMEL-28; MTT, 72 h, mean ± SD, three runs) [nM] | Compound | IC50 (RKOP 27) [nM] | IC50 (NCIH 460) [nM] |
| --- | --- | --- | --- | --- | --- | --- |
| 836 ± 69 | 246 ± 69 | 669 ± 9.8 |  | N#Cc1c(-c2cccs2)cc(-c2cccc3ccccc23)[nH]c1=O [4b, 6-(Naphthalen-1-yl)-2-oxo-4-(thiophen-2-yl)-1,2-dihydropyridine-3-carbonitrile] | 39 ± 9.8 | 58 ± 6.9 |
| 1590 ± 215 | 1260 ± 227 | 1300 ± 106 |  | N#Cc1c(-c2cccs2)cc(-c2cccc3ccccc23)nc1NN [11b, 2-Hydrazinyl-6-(naphthalen-1-yl)-4-(thiophen-2-yl)nicotinonitrile] | 846 ± 96 | 478 ± 96 |
| 976 ± 125 | 1390 ± 110 | 1360 ± 98 |  | N#Cc1c(-c2cccs2)cc(-c2cccc3ccccc23)nc1NNC(=O)Cc1ccccc1 [14b, N′-(3-Cyano-6-(naphthalen-1-yl)-4-(thiophen-2-yl)pyridin-2-yl)-2-phenylacetohydrazide] | 869 ± 87 | 789 ± 69 |
|  |  |  |  | Nc1ccn([C@@H]2O[C@H](CO)[C@@H](O)C2(F)F)c(=O)n1 [gemcitabine, reference compound] |  | 2130 ± 50 |
| 1630 ± 298 | 1020 ± 136 | 1240 ± 196 |  | N#Cc1c(-c2ccc(Cl)cc2)cc(-c2cccc3ccccc23)[nH]c1=S [7a, 4-(4-Chlorophenyl)-6-(naphthalen-1-yl)-2-thioxo-1,2-dihydropyridine-3-carbonitrile] | 596 ± 96 | 764 ± 102 |
|  |  |  | 3450 ± 64 | aldelseukin [reference compound] |  |  |
| 1470 ± 151 | 1440 ± 108 | 1370 ± 389 |  | Cc1nnc2c(C#N)c(-c3cccs3)cc(-c3cccc4ccccc34)n12 [12b, 3-Methyl-5-(naphthalen-1-yl)-7-(thiophen-2-yl)-[1,2,4]triazolo[4,3-a]pyridine-8-carbonitrile] | 869 ± 87 | 648 ± 76 |
| 1690 ± 89 | 1270 ± 103 | 1500 ± 218 |  | Cc1cc(=O)[nH]n1-c1nc(-c2cccc3ccccc23)cc(-c2ccc(Cl)cc2)c1C#N [13a, 4-(4-Chlorophenyl)-2-(5-methyl-3-oxo-2,3-dihydro-1H-pyrazol-1-yl)-6-(naphthalen-1-yl)nicotinonitrile] | 879 ± 68 | 765 ± 89 |
| 1760 ± 68 | 1360 ± 139 | 1360 ± 182 |  | Cc1cc(=O)[nH]n1-c1nc(-c2cccc3ccccc23)cc(-c2cccs2)c1C#N [13b, 2-(5-Methyl-3-oxo-2,3-dihydro-1H-pyrazol-1-yl)-6-(naphthalen-1-yl)-4-(thiophen-2-yl)nicotinonitrile] | 698 ± 79 | 869 ± 76 |
| 642 ± 69 | 211 ± 69 | 669 ± 26 |  | N#Cc1c(-c2cccs2)cc(-c2cccc3ccccc23)nc1NCCN [10b, 2-((2-Aminoethyl)amino)-6-(naphthalen-1-yl)-4-(thiophen-2-yl)nicotinonitrile] | 46 ± 2.6 | 46 ± 6.9 |
| 581 ± 51 | 185 ± 51 | 510 ± 41 |  | Cc1nnc2c(C#N)c(-c3ccc(Cl)cc3)cc(-c3cccc4ccccc34)n12 [12a, 7-(4-Chlorophenyl)-3-methyl-5-(naphthalen-1-yl)-[1,2,4]triazolo[4,3-a]pyridine-8-carbonitrile] | 48 ± 4.1 | 33 ± 5.1 |
| 4450 ± 50 |  |  |  | COc1cccc2c1C(=O)c1c(O)c3c(c(O)c1C2=O)C[C@@](O)(C(=O)CO)C[C@@H]3O[C@H]1C[C@H](N)[C@H](O)[C@H](C)O1 [doxorubicin, reference compound] |  |  |
| 1570 ± 321 | 1370 ± 213 | 1130 ± 137 |  | N#Cc1c(-c2cccs2)cc(-c2cccc3ccccc23)[nH]c1=S [7b, 6-(Naphthalen-1-yl)-4-(thiophen-2-yl)-2-thioxo-1,2-dihydropyridine-3-carbonitrile] | 697 ± 72 | 638 ± 138 |
| 1530 ± 255 | 973 ± 185 | 1160 ± 318 |  | N#Cc1c(-c2ccc(Cl)cc2)cc(-c2cccc3ccccc23)n(C(=S)Nc2ccccc2)c1=O [5a, 4-(4-Chlorophenyl)-3-cyano-6-(naphthalen-1-yl)-2-oxo-N-phenylpyridine-1(2H)-carbothioamide] | 635 ± 45.8 | 518 ± 56.6 |
| 2550 ± 374 | 795 ± 96 | 1370 ± 215 |  | N#Cc1c(-c2cccs2)cc(-c2cccc3ccccc23)nc1Cl [6b, 2-Chloro-6-(naphthalen-1-yl)-4-(thiophen-2-yl)nicotinonitrile] | 695 ± 56 | 728 ± 88 |
| 458 ± 72 | 255 ± 72 | 572 ± 36 |  | N#Cc1c(-c2ccc(Cl)cc2)cc(-c2cccc3ccccc23)nc1NN [11a, 4-(4-Chlorophenyl)-2-hydrazinyl-6-(naphthalen-1-yl)nicotinonitrile] | 55 ± 3.6 | 44 ± 7.2 |
| 544 ± 74 | 229 ± 74 | 774 ± 21 |  | CCCCCCCCN(c1nc(-c2cccc3ccccc23)cc(-c2ccc(Cl)cc2)c1C#N)c1nc(-c2cccc3ccccc23)cc(-c2ccc(Cl)cc2)c1C#N [8a, 2,2′-(Octylazanediyl)bis(4-(4-chlorophenyl)-6-(naphthalen-1-yl)nicotinonitrile)] | 40 ± 2.1 | 48 ± 7.4 |
| 1340 ± 174 | 896 ± 115 | 1850 ± 321 |  | N#Cc1c(-c2ccc(Cl)cc2)cc(-c2cccc3ccccc23)nc1Cl [6a, 2-Chloro-4-(4-chlorophenyl)-6-(naphthalen-1-yl)nicotinonitrile] | 512 ± 32 | 689 ± 98 |
|  |  |  |  | CCCCCOC(=O)Nc1nc(=O)n([C@@H]2O[C@H](C)[C@@H](O)[C@H]2O)cc1F [capecitabine, reference compound] | 4330 ± 64 |  |
| 1810 ± 369 | 1160 ± 206 | 1790 ± 236 |  | N#Cc1c(-c2ccc(Cl)cc2)cc(-c2cccc3ccccc23)nc1NCCN [10a, 2-((2-Aminoethyl)amino)-4-(4-chlorophenyl)-6-(naphthalen-1-yl)nicotinonitrile] | 596 ± 59 | 896 ± 78 |
| 980 ± 55 | 277 ± 55 | 755 ± 18 |  | N#Cc1c(-c2cccs2)cc(-c2cccc3ccccc23)n(C(=S)Nc2ccccc2)c1=O [5b, 3-Cyano-6-(naphthalen-1-yl)-2-oxo-N-phenyl-4-(thiophen-2-yl)pyridine-1(2H)-carbothioamide] | 56 ± 3.2 | 32 ± 5.5 |
| 766 ± 19 | 250 ± 19 | 590 ± 15 |  | N#Cc1c(-c2ccc(Cl)cc2)cc(-c2cccc3ccccc23)[nH]c1=O [4a, 4-(4-Chlorophenyl)-6-(naphthalen-1-yl)-2-oxo-1,2-dihydropyridine-3-carbonitrile] | 30 ± 1.5 | 66 ± 9 |
| 1370 ± 284 | 1040 ± 326 | 1260 ± 168 |  | CCCCCCCCN(c1nc(-c2cccc3ccccc23)cc(-c2cccs2)c1C#N)c1nc(-c2cccc3ccccc23)cc(-c2cccs2)c1C#N [8b, 2,2′-(Octylazanediyl)bis(6-(naphthalen-1-yl)-4-(thiophen-2-yl)nicotinonitrile)] | 486 ± 49 | 468 ± 69 |
